Assay results published in PubChem BioAssay.
Unmarked numbers belong to inactive results.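 Rule for the calls, unless noted: active = viability at or below 30% in both replicate assays; inconclusive = viability at or below 30% in just one of the two assays; inactive = the rest.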

Assay: reduced viability of SK-BR-3 breast cancer cells – cell-based, 24 h, human, pilot screen (AID 572;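 active = viability at or below 10% of carrier control in both of two separate runs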;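 note: compound exposure lasted between 18 and 24 h rather than exactly 24 h; 100% = carrier-treated control wells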)
Conditions: SK-BR-3 viability, CellTiter-Glo luminescence, at 10 µM, active compounds read low
`O=C(c1cc(S(=O)(=O)N2CCOCC2)ccc1F)N1CCCc2ccccc21` showed a viability of 99%. Work on `CCc1nc(C)c(C#N)c2cc(OC)c(OC)cc12` yielded a viability of 103%. `COc1ccc2c(c1OC)C(=O)N(c1ccc3c(c1)CCC3)C2=O` showed a viability of 96.5%. With `COc1cc(CC(=O)NCc2ccc3c(c2)OCO3)cc(OC)c1OC` the viability was 99%. `COc1ccc(CCNC(=O)c2ccc(N3CCCC3=O)cc2)cc1OC` gave a viability of 102%. `COc1ccccc1NC(=O)c1ccc(COc2ccccc2OC)o1` showed a viability of 95.5%. With `COc1ccc(NC(=O)CSC2=C(C#N)C(c3ccco3)C3=C(CCCC3=O)N2)c(OC)c1` (stereo unspecified) the viability was 108%.

Assay: HUVEC growth inhibition – cell-based, human, primary screen (AID 575);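 note: 100% = median of untreated cell wells with 0.1% DMSO on each plate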
Conditions: HUVEC proliferation, CellTiter-Glo luminescence, 72 h; at 10 µM; active compounds read low
Procedure, shortened: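 system = HUVEC primary cells | amount = 1250 cells/well | buffer or medium = supplemented EBM, 2% fetal bovine serum | dosing = single-point 10 µM, DMSO 0.1% final | times = 72 h compound incubation | detection = CTG luminescence | read-out = % viability relative to median vehicle-well signal on each plate | control set = vehicle and MePR control wells | format = collagen-coated 384-well format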
For `CCc1nnc(NC(=O)c2ccc(COc3ccc(C)cc3)o2)s1`, the viability was 99.5%. For `CC(C)Cn1c(CN2CCN(c3ccccc3F)CC2)nc2c1c(=O)[nH]c(=O)n2C`, the viability was 72.9%. In the case of `O=C(CN(c1ccc(F)cc1)S(=O)(=O)c1ccc2c(c1)OCCO2)Nc1ccc2c(c1)OCO2`, the viability is reported as 91.3%. `CC1(C)Cc2noc(N)c2C(C)(C)N1O` showed a viability of 89.5%. Compound `COC(=O)CCn1nnc(-c2cccs2)n1` has a viability of 101%. Work on `CCOc1ccc(N(C(C)=O)C2C=CS(=O)(=O)C2)cc1` (stereo unspecified) yielded a viability of 95.7%. In the case of `CS(=O)(=O)N1CCCC(C(=O)NCCCN2CCC(Cc3ccccc3)CC2)C1` (stereo unspecified), the viability is reported as 101%. For `Cn1c(=O)cc(OCC(=O)NCCCN2CCN(c3cccc(Cl)c3)CC2)c2ccccc21`, the viability was 48.7%. Compound `CCC(C)NC(=O)c1ccccc1NC(=O)C(C)N(c1ccccc1)S(C)(=O)=O` (stereo unspecified) has a viability of 89.5%.
